In PubChem BioAssay AID2833 (NMMLSC, 2010):
Activity calls are given as the source filed them.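 The calls were made as follows: active = toxic dose over reversal dose above 10, when toxic dose is under 15 µM; inactive = the rest.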

Test system: Jurkat/DNR viability with daunorubicin, trypan blue, 3 d
Assay: daunorubicin chemosensitization of ABCB1-expressing cells, SAR follow-up, cell-based, Jurkat/DNR, trypan blue viability, one SAR set (AID 2833)
Details: for CC50: measured here: toxicity without chemotherapeutic (TD50)
Summary of the method: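 Material: Daunorubicin-resistant Jurkat/DNR human T-cell line; dosing: test compound series spanning 1–100 µM, three logs; schedule: 3-day compound exposure with daunorubicin; signal: trypan blue exclusion, cell counts by light microscopy; measure: compound level giving 50% viability loss (CR50)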

Row | SMILES | EC50 | CC50 [µM]
1 | COc1ccc(-c2nn(-c3ccccc3)cc2/C=C/C(=O)N2CCN(c3ccccn3)CC2)cc1 | 9.9 µM (inactive) | 15.2
2 | Cc1nc2cc(-c3cccc(F)c3)nn2c(N2CCN(C(=O)c3ccco3)CC2)c1C | 1.18 µM | > 100
3 | CC1=NN(c2ccc([N+](=O)[O-])cc2)C(=O)/C1=C/N(C)C | 34.5 µM (inactive) | 34.5
4 | CCN(CC)P(=O)(Nc1cccc(C(F)(F)F)c1)c1ccc(N(C)C)cc1NC(=O)c1ccco1 (stereo not given) | 4.72 µM (inactive) | 4.54
5 | CCCCN(C)C1=CC2=CC(=C(C#N)C#N)CCC2CC1 (stereo not given) | 12.5 µM (inactive) | 15.2
6 | CNc1nc2cc([N+](=O)[O-])c([N+](=O)[O-])cc2nc1NC | 15.2 µM (inactive) | 6.2
7 | CCOC(=O)c1c(NC(=O)CSc2ncccn2)sc2c1CCN(Cc1ccccc1)C2 | 8.81 µM (inactive) | 5.1
8 | COc1ccc(/C=N/NC(=O)c2cccnc2)cc1CN1CCN(c2ccc(F)cc2)CC1 | 17.5 µM (inactive) | 24.1
9 | CCOC(=O)c1cccc(NC(=O)c2cnc3ccccc3n2)c1 | 13.3 µM (inactive) | 15
10 | N#Cc1ccc(-c2ccc(OCC(=O)NCCc3ccccc3)cc2)cc1 | 43.8 µM (inactive) | 21.4
11 | O=[N+]([O-])c1ccc(Nc2nc(Cl)nc(NCCO)n2)cc1 | 9.67 µM (inactive) | 12.8
12 | Cc1cc(C)c(C#N)c(SCc2c(F)cccc2[N+](=O)[O-])n1 | 29.4 µM (inactive) | 3.05
13 | CCCCn1c(O)c(N=Nc2ccccn2)c2ccccc21 | 13.3 µM (inactive) | 13.3
14 | O=[N+]([O-])c1ccccc1-c1nc(-c2ccc(Br)o2)no1 | 14.6 µM (inactive) | 14.6
15 | COC(=O)c1ccc(C(C(=O)NC2CCCCC2)N(Cc2ccccc2)C(=O)Cc2cccs2)cc1 (stereo not given) | 10.3 µM (inactive) | 8.81
